Calls of active or inactive are those of the source. The rule behind the calls is not given here.
What was measured:
[1] = Cytotoxicity against mouse NIH/3T3 cells by MTT assay; assay type: cell-based; settings: nih3t3
Summary of the method: (§1)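 Control lines used: NIH3T3 (ATCC) and HECa10 (lymph node-derived). Cells seeded at 2 × 10³ per well in RPMI 1640 with 10% FBS, 37 °C, 5% CO₂. Compounds added after 24 h in quadruplicate (10–2000 µM, eleven concentrations), then 24 or 48 h exposure. MTT for 3 h, formazan dissolved in acid–isopropanol, A570. Survival is percent of initial absorbance.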

[2] = Cytotoxicity against mouse HECa10 cells by MTT assay; assay type: cell-based; summary of the method: as §1
B16-F10 [3] = test: Cytotoxicity against mouse B16F10 cells at 250 uM after 48 hrs by MTT assay; assay type: functional, cell-based
Summary of the method: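 B16(F10) cells at 2 × 10³ per well in RPMI 1640 with 10% FBS, 37 °C, 5% CO₂. Compound added after 24 h in quadruplicate, with 250 µM among the tested concentrations, then incubated 48 h. MTT 0.5 mg/mL for 3 h, formazan dissolved in acid–isopropanol, read at 570 nm. Survival expressed as percent of initial absorbance.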

B16-F10 [4] = test: Cytotoxicity against mouse B16F10 cells after 24 hrs by MTT assay; assay type: functional, cell-based
Summary of the method: (§2)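 B16(F10) murine melanoma cells seeded at 2 × 10³ per well in RPMI 1640 with 10% FBS, 37 °C, 5% CO₂. After 24 h, compounds added in quadruplicate at eleven concentrations (10–2000 µM), then incubated a further 24 or 48 h. MTT (0.5 mg/mL in PBS) for 3 h at 37 °C, formazan dissolved in acid–isopropanol, A570. Survival = absorbance at time t / initial absorbance × 100%.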

B16-F10 [5] = test: Cytotoxicity against mouse B16F10 cells after 48 hrs by MTT assay; assay type: functional, cell-based; summary of the method: as §2

Row | SMILES | Activity [1] | Activity [2] | Activity (B16-F10 [3]) | Activity (B16-F10 [4]) | Activity (B16-F10 [5])
1 | C[C@@](Cc1ccc(O)c(O)c1)(NN)C(=O)O.O [CARBIDOPA] | Toxic | Toxic | Active | – | –
2 | Cc1cc2cc(O)c(O)cc2nn1 | Toxic | Toxic | – | inactive | Active
3 | CC(Cc1ccc(O)c(O)c1)C(=O)O (stereo unspecified) | Toxic | Toxic | – | Dose-dependent effect | Dose-dependent effect
